The results in this text go back to ChEMBL document CHEMBL4814000, “Discovery of β-carboline-(phenylsulfonyl)furoxan hybrids as potential anti-breast cancer agents” (Bioorg Med Chem Lett, 2021).

Active and inactive are the calls of the source. The calls are words filed in the database; no cut-off is given here.

One may read the IC50 as the concentration that gives 50% inhibition.

Assay [1] relates to MCF7. Description: Antiproliferative activity against human MCF7 cells assessed as reduction in cell viability incubated for 72 hrs by CCK-8 assay. It counts as functional, cell-based. To be noted: MCF7, 72 h. In a few lines: (§1)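 CCK-8 viability assay on MCF-7 or MDA-MB-231 cells after 72 h compound exposure; IC50 taken as half inhibitory concentration, reported as mean ± SD of three independent experiments.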
Background: Formazan colour is commonly taken as a measure of viable cells.

The test system of assay [2] is MDA-MB-231. Description: Antiproliferative activity against human MDA-MB-231 cells assessed as reduction in cell viability incubated for 72 hrs by CCK-8 assay. The class given is functional, cell-based. Conditions: MDA-MB-231, 72 h. In a few lines:
as §1

A short description of assay [3]: Nitric oxide releasing activity assessed as amount of NO release measured up to 24 hrs by Griess assay. It counts as functional. To be noted: time hrs <=24. In outline: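 Griess assay measuring NO released by compounds in vitro over time; values are averages of three independent experiments.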

As to `Cc1nc(C(=O)NCCOc2no[n+]([O-])c2S(=O)(=O)c2ccccc2)cc2c1[nH]c1ccccc12`, the IC50 in assay [1] came out at 4.96 µM; in assay [2], 3.84 µM.
The like results for `O=C(OCCCOc1no[n+]([O-])c1S(=O)(=O)c1ccccc1)c1cc2c(cn1)[nH]c1ccccc12` were, in that order, 4.64 µM and 7.96 µM.
For the molecule `O=C(NCCCOc1no[n+]([O-])c1S(=O)(=O)c1ccccc1)c1cc2c(cn1)[nH]c1ccccc12`, the IC50 came out at 4.64 µM in assay [1] and 7.5 µM in assay [2].
As for `Cc1nc(C(=O)OCCCCOc2no[n+]([O-])c2S(=O)(=O)c2ccccc2)cc2c1[nH]c1ccccc12`, the IC50 in assay [1] is 4.28 µM; in assay [2] it was 4.54 µM.
With `O=C(OCC#CCOc1no[n+]([O-])c1S(=O)(=O)c1ccccc1)c1cc2c(cn1)[nH]c1ccccc12`, the IC50 is 5.27 µM in assay [1] and 5.89 µM in assay [2].
On the same counts, the results for `COc1ccc(-c2nc(C(=O)OCCCCOc3no[n+]([O-])c3S(=O)(=O)c3ccccc3)cc3c2[nH]c2ccccc23)cc1` are 2.92 µM and 4.26 µM.
For the molecule `COc1ccc(-c2nc(C(=O)OCC#CCOc3no[n+]([O-])c3S(=O)(=O)c3ccccc3)cc3c2[nH]c2ccccc23)cc1`, the IC50 in assay [1] turned out to be 2.35 µM; in assay [2], 1.16 µM.
Turning to `COc1ccc(-c2nc(C(=O)OCCCCCCOc3no[n+]([O-])c3S(=O)(=O)c3ccccc3)cc3c2[nH]c2ccccc23)cc1`, the outcome in assay [3] was Active. In addition, the figures for the IC50 in assay [1] and in assay [2] were 5.36 µM and 2.98 µM, respectively.
With `O=C(OCCOCCOc1no[n+]([O-])c1S(=O)(=O)c1ccccc1)c1cc2c(cn1)[nH]c1ccccc12`, the IC50 in assay [1] stood at 19 µM; in assay [2], 15.8 µM.
Take `COc1ccc(-c2nc(C(=O)N3CCN(CCOc4no[n+]([O-])c4S(=O)(=O)c4ccccc4)CC3)cc3c2[nH]c2ccccc23)cc1`: the result in assay [3] was Active. In addition, the figures for the IC50 in assay [1] and in assay [2] were 1.33 µM and 0.92 µM, respectively.
Regarding `COc1cccc2c1C(=O)c1c(O)c3c(c(O)c1C2=O)C[C@@](O)(C(=O)CO)C[C@@H]3O[C@H]1C[C@H](N)[C@H](O)[C@H](C)O1` [DOXORUBICIN], the IC50 in assay [2] came to 2.86 µM.
In the case of `COc1ccc2c(c1)[nH]c1c(C)nccc12` [HARMINE], the values for the IC50 in assay [1] and in assay [2] were 16.9 µM and 21.9 µM, respectively.
On the same counts, the results for `Cc1nc(C(=O)OCCCCCCOc2no[n+]([O-])c2S(=O)(=O)c2ccccc2)cc2c1[nH]c1ccccc12` are 6.85 µM and 5.75 µM.
The like results for `COc1ccc(-c2nc(C(=O)O)cc3c2[nH]c2ccccc23)cc1` were, in that order, 14.3 µM and 12.6 µM.
The like results for `Cc1nc(C(=O)NCCCOc2no[n+]([O-])c2S(=O)(=O)c2ccccc2)cc2c1[nH]c1ccccc12` were, in that order, 2.97 µM and 1.62 µM.
`COc1ccc(-c2nc(C(=O)OCCOc3no[n+]([O-])c3S(=O)(=O)c3ccccc3)cc3c2[nH]c2ccccc23)cc1`: the outcome in assay [3] was Active. For the same molecule, the IC50 in assay [1] was 4.8 µM; in assay [2] it was 3.59 µM.
In the case of `Cc1nc(C(=O)OCC#CCOc2no[n+]([O-])c2S(=O)(=O)c2ccccc2)cc2c1[nH]c1ccccc12`, the IC50 in assay [1] worked out at 8.86 µM; in assay [2], 6.91 µM.
For `Cc1nc(C(=O)OCCOc2no[n+]([O-])c2S(=O)(=O)c2ccccc2)cc2c1[nH]c1ccccc12`, the figures for the IC50 in assay [1] and in assay [2] were 4.58 µM and 7.46 µM, respectively.
For the molecule `O=C(NCCOc1no[n+]([O-])c1S(=O)(=O)c1ccccc1)c1cc2c(cn1)[nH]c1ccccc12`, the values for the IC50 in assay [1] and in assay [2] were 7.53 µM and 6.75 µM, respectively.
The like results for `COc1ccc(-c2nc(C(=O)OCCOCCOc3no[n+]([O-])c3S(=O)(=O)c3ccccc3)cc3c2[nH]c2ccccc23)cc1` were, in that order, 3.92 µM and 2.53 µM.
`O=C(OCCCCCCOc1no[n+]([O-])c1S(=O)(=O)c1ccccc1)c1cc2c(cn1)[nH]c1ccccc12`: the IC50 in assay [1] stood at 13.7 µM; in assay [2], 8.87 µM.
The like results for `Cc1nc(C(=O)NCC(C)Oc2no[n+]([O-])c2S(=O)(=O)c2ccccc2)cc2c1[nH]c1ccccc12` (centres undefined) were, in that order, 3.8 µM and 2.2 µM.
In the case of `O=C(O)c1cc2c(cn1)[nH]c1ccccc12`, the IC50 in assay [1] and in assay [2] was more than 30 µM in each case.
In the case of `COc1ccc(-c2nc(C(=O)NCC(C)Oc3no[n+]([O-])c3S(=O)(=O)c3ccccc3)cc3c2[nH]c2ccccc23)cc1` (centres undefined), the result in assay [3] was Active. Also, the IC50 in assay [1] came to 1.56 µM; in assay [2] it was 2.27 µM.
For `O=C(OCCCCOc1no[n+]([O-])c1S(=O)(=O)c1ccccc1)c1cc2c(cn1)[nH]c1ccccc12`, the IC50 in assay [1] came out at 9.57 µM; in assay [2], 12.5 µM.
The like results for `CC(CNC(=O)c1cc2c(cn1)[nH]c1ccccc12)Oc1no[n+]([O-])c1S(=O)(=O)c1ccccc1` (centres undefined) were, in that order, 6.94 µM and 5.97 µM.
In the case of `Cc1nc(C(=O)O)cc2c1[nH]c1ccccc12` [HARMAN-3-CARBOXYLIC ACID], the figures for the IC50 in assay [1] and in assay [2] were 19.2 µM and 22.6 µM, respectively.
`O=S(=O)(c1ccccc1)c1no[n+]([O-])c1S(=O)(=O)c1ccccc1`: the IC50 in assay [1] turned out to be 3.92 µM; in assay [2] it was 4.84 µM.
On the same counts, the results for `Cc1nc(C(=O)N2CCN(CCOc3no[n+]([O-])c3S(=O)(=O)c3ccccc3)CC2)cc2c1[nH]c1ccccc12` are 3.29 µM and 3.47 µM.
As to `Cc1nc(C(=O)OCCOCCOc2no[n+]([O-])c2S(=O)(=O)c2ccccc2)cc2c1[nH]c1ccccc12`, the IC50 in assay [1] came to 5.89 µM; in assay [2], 7.67 µM.
As for `O=C(c1cc2c(cn1)[nH]c1ccccc12)N1CCN(CCOc2no[n+]([O-])c2S(=O)(=O)c2ccccc2)CC1`, the IC50 worked out at 8.28 µM in assay [1] and 6.83 µM in assay [2].
As for `COc1ccc(-c2nc(C(=O)NCCOc3no[n+]([O-])c3S(=O)(=O)c3ccccc3)cc3c2[nH]c2ccccc23)cc1`, the outcome in assay [3] was Active. For the same molecule, the IC50 came to 1.45 µM in assay [1] and 0.87 µM in assay [2].
With `COc1ccc(-c2nc(C(=O)OCCCOc3no[n+]([O-])c3S(=O)(=O)c3ccccc3)cc3c2[nH]c2ccccc23)cc1`, the IC50 in assay [1] came out at 3.49 µM; in assay [2], 2.86 µM.
On the same counts, the results for `Cc1nc(C(=O)OCCCOc2no[n+]([O-])c2S(=O)(=O)c2ccccc2)cc2c1[nH]c1ccccc12` are 4.88 µM and 2.24 µM.
For the molecule `O=C(OCCOc1no[n+]([O-])c1S(=O)(=O)c1ccccc1)c1cc2c(cn1)[nH]c1ccccc12`, the IC50 in assay [1] stood at 11.5 µM; in assay [2], 9.56 µM.
